Most compounds without a hit are left out; they make up all but 0.6% or so of the library.
Rtt109 HAT inh: C. albicans Rtt109 histone acetyltransferase inhibition | purified Rtt109/Vps75, ThioGlo CoA-SH fluorescence, 4 h | inhibition, % at 34.9 µM | 330,000 compounds, 0.16% hits | AID 540336;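 active means inhibition of at least 50% in every replicate; inconclusive means best replicate reaches 50% inhibition but some replicates fall short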
LANA DNA inh: blocks KSHV LANA C-terminal domain binding to DNA | 340,000 compounds, 0.078% hits | MBP-C-LANA/FAM-LBS DNA binding, fluorescence polarization | inhibition, % at 9 µM;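 active means highest replicate inhibition at or above 60% at 9 µM, even if other replicates fall short; inactive means all replicates below 60% inhibition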
Tn7 DDE FP: inhibitors of Tn7 peptide binding to human fibrin DD(E); FP displacement of FITC-Tn7 peptide from fibrin DD(E); 0% = median of compound wells per plate; inhibition, % at 8.3 µM; 370,000 compounds, 0.13% hits;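 active means inhibition above the mean of compounds falling within the control limits plus 3 SD of them, cut at about 14% in these data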
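Assay system: Human clot-derived fibrin DD(E) complex | Buffer or medium: Tris/NaCl/CaCl2 buffer, pH 7.8 | Repeats: One replicate per compound | Benchmarks: Aha-Tn7 high control | Measure: % inhibition scaled between sample-field median and high-control FP | Schedule: 10 min plus 3 h, room temperature | Signal: Fluorescence polarization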
DDE Tn6 FP inh: inhibitors of Tn6 peptide binding to human fibrin DD(E); P02675; Fibrin DD(E) TRITC-Tn6 fluorescence polarization displacement; inhibition, % at 8.3 µM; 370,000 compounds, 0.21% hits; AID 720509;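 active means inhibition above a per-campaign cutoff: mean of compounds within control limits plus 3 SD, cut at about 15% in these data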
Keap1-Nrf2 PPI: inhibitors of human Keap1-Nrf2 protein-protein interaction | Q14145 | Keap1 Kelch-Nrf2 peptide fluorescence polarization, 1536-well | inhibition, % at 9.4 µM | 340,000 compounds, 0.15% hits; in the data active means inhibition above about 12%; inconclusive means no clear call, values can overlap the other calls; inactive means below about 7.3%;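 further: human Keap1 Kelch domain with fluorescein labeled Nrf2 9mer peptide probe; higher means more block of Keap1 binding to Nrf2 peptide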
Target sequence (Q14145 whole entry, looked up, the tested form may be a part): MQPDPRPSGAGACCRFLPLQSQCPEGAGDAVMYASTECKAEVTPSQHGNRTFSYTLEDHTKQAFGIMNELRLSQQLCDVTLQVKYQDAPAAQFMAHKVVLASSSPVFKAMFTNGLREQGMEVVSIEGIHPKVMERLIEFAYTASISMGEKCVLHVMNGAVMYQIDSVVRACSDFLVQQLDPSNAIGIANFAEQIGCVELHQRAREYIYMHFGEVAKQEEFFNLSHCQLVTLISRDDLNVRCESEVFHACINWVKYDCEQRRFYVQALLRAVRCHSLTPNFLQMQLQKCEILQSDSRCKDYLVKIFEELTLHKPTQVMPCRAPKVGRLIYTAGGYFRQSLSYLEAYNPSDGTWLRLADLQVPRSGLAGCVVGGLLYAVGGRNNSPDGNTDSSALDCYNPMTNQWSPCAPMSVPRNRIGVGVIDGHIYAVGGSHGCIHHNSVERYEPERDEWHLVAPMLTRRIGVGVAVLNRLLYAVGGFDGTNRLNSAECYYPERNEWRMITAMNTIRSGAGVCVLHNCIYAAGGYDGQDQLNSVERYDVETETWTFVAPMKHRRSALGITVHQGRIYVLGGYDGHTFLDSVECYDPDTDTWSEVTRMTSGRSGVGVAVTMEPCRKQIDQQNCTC
DDE Tn7 confirm: confirmation of inhibitors of Tn7 binding to human fibrin DD(E); shares compounds with Tn7 DDE FP; FP displacement of TRITC-Tn7 peptide from DD(E); 0% set at plate's compound-well median; inhibition, % at 8.3 µM; 460 compounds, 5% hits; AID 720628;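 active means inhibition above the campaign cutoff, the mean of compounds within control limits plus 3 SD, cut at about 14% in these data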;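 further: displacers lower polarization since freed probe rises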
DDE Tn7 FP ctr: DD(E)-Tn7 binding inhibition, counter-screen; shares compounds with Tn7 DDE FP; fibrin DD(E), TRITC-Tn7 probe displacement, fluorescence polarization; inhibition, % at 8.3 µM; 460 compounds, 3% hits; AID 720633;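 active means inhibition above the cutoff, the mean of compounds lying between the control bounds plus 3 SD of those compounds, cut at about 17% in these data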
Numbers stand for hits; n = inactive; u = inconclusive; x = no result given.

SMILES	Rtt109 HAT inh	LANA DNA inh	Tn7 DDE FP	DDE Tn6 FP inh	Keap1-Nrf2 PPI	DDE Tn7 confirm	DDE Tn7 FP ctr
O=C(NC(=O)c1ccc(C(F)(F)F)cc1)Nc1ccc(-c2cnco2)cc1	n	n	14	n	n	n	n
CC(C(=O)N(C)C1CCS(=O)(=O)C1)N1C(=O)/C(=C/c2ccc(F)cc2)SC1=S (stereo unspecified)	n	n	n	n	n	x	x
CCc1ccc(C(C)NC(=O)/C(C#N)=C\c2cn[nH]c2-c2ccccc2)cc1 (stereo unspecified)	n	n	14	n	n	n	n
Cc1cc(C)cc(N(CC(=O)NC2CCC(C)CC2)S(=O)(=O)c2ccc([N+](=O)[O-])cc2)c1 (stereo unspecified)	x	x	n	n	x	x	x
Cc1ccc(N2C(=O)c3cccc4c(N)ccc(c34)C2=O)c2cccnc12	n	n	19	n	n	n	n
COC(=O)[C@]12C[C@H](CC(=O)N3CCSCC3)C(=O)N(Cc3ccc(Cl)cc3Cl)C1=C[C@H](C(C)C)O[C@@H]2C1CC1	x	x	n	n	x	x	x
CCN(Cc1ccccc1)C(=O)C1CCCN(c2ncccn2)C1 (stereo unspecified)	x	x	n	n	x	x	x
Cc1cc(NS(=O)(=O)c2ccc(NC(=O)Cc3ccc([N+](=O)[O-])cc3)cc2)no1	n	n	14	n	n	n	n
COc1ccc(S[C@]2(C(=O)N3CCOCC3)CC(=O)N(C(=O)c3ccccc3)[C@@H]2c2ccc(OC)cc2)cc1	x	x	n	n	x	x	x
CCN(C(=O)C(C)N1C(=O)/C(=C/c2ccco2)SC1=S)C1CCS(=O)(=O)C1 (stereo unspecified)	n	n	14	n	n	n	n
O=c1cc(CN2CCc3ccccc32)nc2sccn12	n	n	n	n	n	x	x
CCOC(=O)C1=C(C)Nc2ccccc2N/C1=N\S(=O)(=O)c1cccc(Cl)c1	n	n	16	n	n	n	n
Cc1ccccc1NS(=O)(=O)c1ccc2c3c(cccc13)C(=O)N2C	n	n	n	n	n	x	x
Cc1onc(C(=O)Nc2sc3c(c2C(N)=O)CCCC3)c1[N+](=O)[O-]	n	n	16	n	n	n	n
COC(=O)C[C@@H]1CC[C@H]2[C@@H](COc3ccc(NC(=O)Nc4ccccc4Cl)cc3C(=O)N2C)O1	x	x	n	n	x	x	x
CCOc1ccc(CCN2C(=S)N([C@@H](Cc3ccc(O)cc3)CN3CCC[C@@H]3CN3C(=S)NC[C@@H]3CC(C)C)C[C@@H]2CC(C)C)cc1	x	x	14	n	x	n	n
CCOc1cc(/C=C2\CCCc3c2nc2ccccc2c3C(=O)O)ccc1OC	n	n	64	n	n	31	n
O=C(Nc1cccc([N+](=O)[O-])c1)NC1CCCCN(Cc2cccc(Cl)c2)C1=O (stereo unspecified)	x	x	n	n	x	x	x
N#C/C(=C\c1ccc(O)c(O)c1)C(=O)N1CCCC1	n	n	n	n	n	x	x
Cc1ccc(N2C(S)=C(C#N)C(=O)NC23CCCCC3)cc1	n	n	n	n	n	x	x
CN(C)CCCN1C(=O)c2cccc3c(Br)ccc(c23)C1=O	n	n	n	n	n	x	x
O=C(Nc1ccccc1N1CCCCC1)c1cccc(Cl)c1	n	n	14	n	n	n	n
NC(=O)CC(NC(=O)Cc1ccc(Cl)cc1)c1ccc(NC2CCCC2)c([N+](=O)[O-])c1 (stereo unspecified)	n	n	14	n	n	n	n
COc1ccc(NS(=O)(=O)c2ccc3c(c2)NC(=O)C(C)S3)cc1 (stereo unspecified)	n	n	14	n	n	n	n
COc1cccc(NC(=S)NCc2ccc3c(c2)cc(C)n3C)c1	x	n	n	n	n	x	x
SMILES	Rtt109 HAT inh	LANA DNA inh	Tn7 DDE FP	DDE Tn6 FP inh	Keap1-Nrf2 PPI	DDE Tn7 confirm	DDE Tn7 FP ctr
CCOC(=O)CC[C@@]1(C(=O)OCC)C[C@@H](CC(=O)N2CCCC2)C(=O)N2CCCC=C21	x	x	n	n	x	x	x
COc1ccc(CNC(=O)c2cc(-c3ccccc3)c(N3CCOCC3)s2)cc1OC	x	x	n	n	x	x	x
Cc1ccc(-c2nc3ccc(C)cn3c2Cc2ccccc2C(F)(F)F)cc1	x	x	n	n	x	x	x
Cc1cc(C)cc(N(CC(=O)NC2CCC(C)CC2)S(=O)(=O)c2ccc(C(C)(C)C)cc2)c1 (stereo unspecified)	x	x	n	n	x	x	x
NS(=O)(=O)c1ccc(CCNc2nn3c(-c4ccc(F)c(Cl)c4)cnc3s2)cc1	x	x	14	n	x	n	n
O=C(CSc1nnc(CNC(=O)c2ccco2)o1)Nc1ccccc1	n	n	n	n	n	x	x
O=C(COC(=O)CNC(=O)c1cccs1)Nc1ccc(C(F)(F)F)cc1[N+](=O)[O-]	n	n	15	n	n	n	n
Cc1onc(-c2ccccc2)c1C(=O)Nc1sc2c(c1C(N)=O)CCC2	n	n	n	n	n	x	x
COC(=O)c1sc(S(=O)(=O)N2CCN(c3ccccc3)CC2)c(C(=O)OC)c1C	n	n	14	n	n	n	n
Cn1c(=O)c(Nc2ccc(O)cc2)c2c3c(cccc31)C(=O)c1ccccc1-2	n	n	16	n	n	n	n
CCCS(=O)(=O)n1nc(-c2ccc(C)cc2)cc1N	n	n	14	n	n	n	n
Cc1ccc2nc(-c3ccccc3)c(Cc3ccccc3C(F)(F)F)n2c1	x	x	16	n	x	n	n
CCCN1C(=O)c2cccc3c(N4CCCCC4)ccc(c23)C1=O	n	n	16	n	n	n	n
COC(=O)[C@]12C[C@H](CC(=O)NCCC(C)C)C(=O)N(Cc3cccc4ccccc34)C1=C[C@H](COCc1ccccc1)O[C@@H]2C	x	x	n	n	x	x	x
O=C(Nc1cccc([N+](=O)[O-])c1)NC1CCCCN(Cc2ccc(Cl)cc2)C1=O (stereo unspecified)	x	x	n	n	x	x	x
Cc1ccc(O)c(C(=O)c2cnc3c(c2)c(=O)n(C)c(=O)n3C)c1	n	n	n	n	n	x	x
COc1ccccc1-c1ccccc1C1=CC(=O)CC(C)(C)C1=O	x	x	14	n	x	n	n
COc1ccc2c(Cl)c(C(=O)N/N=C3\CCCC(=O)C3)sc2c1	n	n	32	n	n	n	n
CCN(C/C=C/c1ccccc1OC)Cc1ccccc1	n	n	n	n	n	x	x
C[C@@]12CCC=C[C@H]1[C@H](c1ccc(/C=C/c3ccccc3)cc1F)N(Cc1ccccc1)C2=O	n	n	16	n	n	n	n
O=C(CNS(=O)(=O)c1ccccc1)N1CCN(c2ccccn2)CC1	x	x	n	n	x	x	x
O=C(CSc1nnc(CNC(=O)c2ccco2)o1)Nc1cccc(Cl)c1	n	n	16	n	n	n	n
Nc1nc(N2C(=O)C3CC=CCC3C2=O)nn1-c1ccccc1 (stereo unspecified)	n	n	16	n	n	n	n
CN(C)CCNC(=O)c1sc2nc(-c3ccccc3)cc(C(F)(F)F)c2c1N	n	n	n	n	n	x	x
COC(=O)c1cc(-c2ccccc2)c(=O)n2c1CCC2	x	x	n	n	x	x	x
CC1(C)Cc2c(cnn2-c2ccccc2)C(NC(=O)CCCN2CCCCC2=O)C1 (stereo unspecified)	n	n	16	n	n	n	n

Screening data deposited in PubChem by several laboratories.
